Active and inactive are the calls of the source. The calls are words filed in the database; no cut-off is given here.
Key:
[1] = molecular target: Transient receptor potential cation channel subfamily M member 8 (Mus musculus) (UniProt Q8R4D5); conditions: Dorsal root ganglion, HEK T-REx, 5 to 100 uM
[2] = molecular target: T1, Transient receptor potential cation channel subfamily V member 1 (Homo sapiens, UniProt Q8NER1); experiment: Competitive antagonist activity at human brain TRPV1 expressed in HEK293T cells assessed as inhibition of CAP-induced intracellular Ca2+ influx at 50 uM preincubated for 3 mins followed by CAP challenge measured after 10 mins of post compound washout; assay type: cell-based; conditions: HEK-293T
T1 sequence (Q8NER1 whole entry): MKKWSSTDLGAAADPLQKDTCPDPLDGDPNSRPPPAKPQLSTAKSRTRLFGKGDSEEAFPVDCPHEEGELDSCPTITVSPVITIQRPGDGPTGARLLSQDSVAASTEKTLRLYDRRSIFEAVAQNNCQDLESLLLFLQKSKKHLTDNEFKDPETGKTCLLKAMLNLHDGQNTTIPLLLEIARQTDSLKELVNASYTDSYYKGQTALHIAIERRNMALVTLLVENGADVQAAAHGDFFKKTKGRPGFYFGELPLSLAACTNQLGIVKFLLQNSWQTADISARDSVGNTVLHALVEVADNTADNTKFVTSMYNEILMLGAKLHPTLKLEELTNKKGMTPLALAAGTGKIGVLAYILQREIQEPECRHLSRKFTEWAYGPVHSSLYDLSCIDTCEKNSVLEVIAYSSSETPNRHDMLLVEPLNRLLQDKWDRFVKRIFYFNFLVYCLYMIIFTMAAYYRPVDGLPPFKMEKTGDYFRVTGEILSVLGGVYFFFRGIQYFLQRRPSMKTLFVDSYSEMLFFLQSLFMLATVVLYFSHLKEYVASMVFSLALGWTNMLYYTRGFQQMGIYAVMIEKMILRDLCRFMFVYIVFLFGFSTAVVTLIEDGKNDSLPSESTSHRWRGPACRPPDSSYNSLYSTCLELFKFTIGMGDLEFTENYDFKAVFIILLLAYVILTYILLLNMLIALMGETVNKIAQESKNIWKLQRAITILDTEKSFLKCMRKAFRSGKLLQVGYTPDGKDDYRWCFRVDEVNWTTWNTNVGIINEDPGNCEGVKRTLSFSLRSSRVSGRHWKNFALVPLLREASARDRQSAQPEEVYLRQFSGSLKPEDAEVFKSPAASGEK
Method in brief: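 hTRPV1-HEK293T cells incubated 3 min with 50 μM compound, washed six times with buffer, kept 10 min at 37 °C in dark, then challenged with 0.01 μM capsaicin; Fluo-4 Ca2+ read-out as % of 10 μM capsaicin.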

[3] = molecular target: Transient receptor potential cation channel subfamily A member 1 (Homo sapiens, UniProt O75762); experiment: Agonist activity at TRPA1 isolated from human W138 cells expressed in HEK T-REx cells assessed as intracellular Ca2+ influx at 10 to 100 uM by Fluo-4 AM staining-based fluorescence analysis; assay type: cell-based
Transient receptor potential cation channel subfamily A member 1, sequence (O75762 whole entry): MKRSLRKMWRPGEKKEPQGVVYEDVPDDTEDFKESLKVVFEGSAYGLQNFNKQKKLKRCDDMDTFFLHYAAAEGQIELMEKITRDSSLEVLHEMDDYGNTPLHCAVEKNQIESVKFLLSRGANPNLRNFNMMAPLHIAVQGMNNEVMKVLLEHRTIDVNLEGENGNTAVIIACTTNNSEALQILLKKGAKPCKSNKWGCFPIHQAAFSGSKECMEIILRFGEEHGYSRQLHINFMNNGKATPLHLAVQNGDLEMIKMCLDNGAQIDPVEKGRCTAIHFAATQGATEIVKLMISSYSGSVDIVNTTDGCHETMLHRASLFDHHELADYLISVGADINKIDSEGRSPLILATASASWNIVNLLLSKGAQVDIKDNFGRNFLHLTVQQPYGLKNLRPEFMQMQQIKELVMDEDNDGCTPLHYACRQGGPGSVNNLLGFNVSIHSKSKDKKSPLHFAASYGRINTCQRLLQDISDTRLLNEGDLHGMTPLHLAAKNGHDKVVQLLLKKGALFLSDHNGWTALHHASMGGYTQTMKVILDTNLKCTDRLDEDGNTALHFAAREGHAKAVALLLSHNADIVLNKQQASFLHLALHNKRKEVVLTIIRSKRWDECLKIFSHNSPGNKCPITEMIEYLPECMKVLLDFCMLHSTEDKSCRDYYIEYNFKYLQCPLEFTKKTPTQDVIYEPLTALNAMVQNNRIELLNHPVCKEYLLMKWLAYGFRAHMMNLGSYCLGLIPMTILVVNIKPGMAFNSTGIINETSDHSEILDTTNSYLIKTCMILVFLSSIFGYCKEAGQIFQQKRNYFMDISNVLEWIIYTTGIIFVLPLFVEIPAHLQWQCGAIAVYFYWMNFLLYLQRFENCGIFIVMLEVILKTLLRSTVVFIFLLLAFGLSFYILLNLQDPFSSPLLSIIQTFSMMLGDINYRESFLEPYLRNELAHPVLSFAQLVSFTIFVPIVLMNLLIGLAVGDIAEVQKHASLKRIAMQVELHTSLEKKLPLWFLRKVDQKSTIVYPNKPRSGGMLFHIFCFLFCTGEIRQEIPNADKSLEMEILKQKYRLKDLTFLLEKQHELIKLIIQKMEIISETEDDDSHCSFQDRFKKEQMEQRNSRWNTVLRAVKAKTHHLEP
Method in brief: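 Tetracycline-induced (1 μg/mL) stable hTRPA1 in HEK T-REx cells, Fluo-4 AM loaded (3 μM, 1 h, 37 °C) in HEPES buffer pH 7.4 with probenecid; Ca2+ read at 37 °C. Compound 0.01−100 μM; HC-030031 30 μM pretreated 3 min. Responses as % of 5 μM ionomycin or of 100 μM AITC; TREx cells without TRPA1 as control; n = 4−8.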

[4] = molecular target: T1, Transient receptor potential cation channel subfamily V member 1; experiment: Competitive antagonist activity at human brain TRPV1 expressed in HEK293T cells assessed as inhibition of CAP-induced intracellular Ca2+ influx preincubated for 3 mins followed by CAP challenge by Schlid plot analysis; assay type: cell-based
Method in brief: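 hTRPV1-HEK293T; capsaicin curves 0.0001−10 μM with 10, 30, 50 μM compound after 3 min preincubation. Schild plots (log(dose ratio − 1) vs log antagonist), six series; slope not differing from unity taken as competitive; KB derived.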

[5] = molecular target: Transient receptor potential cation channel subfamily M member 8 (Mus musculus) (UniProt Q8R4D5); conditions: Dorsal root ganglion, HEK T-REx, 100 uM
[6] = molecular target: Transient receptor potential cation channel subfamily M member 8 (Mus musculus, UniProt Q8R4D5); experiment: Competitive antagonist at TRPM8 isolated from mouse dorsal root ganglion cells expressed in HEK T-REx cells assessed as inhibition of menthol-induced intracellular Ca2+ influx by Schlid plot analysis
Transient receptor potential cation channel subfamily M member 8, sequence (Q8R4D5 whole entry): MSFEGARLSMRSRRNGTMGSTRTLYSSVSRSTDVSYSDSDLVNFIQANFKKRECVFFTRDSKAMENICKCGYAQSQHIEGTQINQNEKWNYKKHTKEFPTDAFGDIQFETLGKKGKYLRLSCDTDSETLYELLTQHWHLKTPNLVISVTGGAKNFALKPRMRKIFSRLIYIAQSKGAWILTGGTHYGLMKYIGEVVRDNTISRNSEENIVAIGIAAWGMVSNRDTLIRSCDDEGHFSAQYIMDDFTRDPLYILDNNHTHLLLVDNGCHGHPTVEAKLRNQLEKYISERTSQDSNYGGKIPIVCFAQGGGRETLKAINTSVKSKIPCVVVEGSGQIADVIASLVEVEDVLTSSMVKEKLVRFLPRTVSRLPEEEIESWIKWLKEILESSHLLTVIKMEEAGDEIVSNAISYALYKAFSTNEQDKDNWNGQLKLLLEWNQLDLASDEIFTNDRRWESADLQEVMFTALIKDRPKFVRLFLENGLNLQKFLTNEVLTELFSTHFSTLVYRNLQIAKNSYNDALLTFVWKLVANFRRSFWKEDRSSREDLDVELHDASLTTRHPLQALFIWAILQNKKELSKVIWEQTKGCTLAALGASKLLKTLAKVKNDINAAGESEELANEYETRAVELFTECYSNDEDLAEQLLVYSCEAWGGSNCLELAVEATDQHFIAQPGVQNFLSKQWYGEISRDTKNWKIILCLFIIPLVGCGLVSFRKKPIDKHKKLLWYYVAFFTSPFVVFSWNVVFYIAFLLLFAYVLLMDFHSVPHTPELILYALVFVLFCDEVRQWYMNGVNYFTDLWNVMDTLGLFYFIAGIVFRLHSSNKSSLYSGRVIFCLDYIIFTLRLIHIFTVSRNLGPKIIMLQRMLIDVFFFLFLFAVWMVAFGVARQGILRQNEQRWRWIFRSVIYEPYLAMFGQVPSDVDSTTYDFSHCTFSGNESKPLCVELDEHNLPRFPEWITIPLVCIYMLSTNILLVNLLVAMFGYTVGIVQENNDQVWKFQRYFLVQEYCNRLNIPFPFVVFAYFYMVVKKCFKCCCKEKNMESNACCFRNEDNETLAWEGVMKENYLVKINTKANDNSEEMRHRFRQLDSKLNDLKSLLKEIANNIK

[7] = molecular target: Transient receptor potential cation channel subfamily M member 8 (Mus musculus) (UniProt Q8R4D5); conditions: Dorsal root ganglion, HEK T-REx, 10 to 50 uM
[8] = molecular target: T1, Transient receptor potential cation channel subfamily V member 1; experiment: Competitive antagonist activity at […] Wistar rat DRG neurons assessed as inhibition of CAP-induced intracellular Ca2+ influx at 100 uM preincubated for 3 mins followed by CAP challenge; assay type: cell-based
Method in brief: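 Primary DRG neurons from 4-week-old Wistar rats, collagenase-dissociated, cultured with NGF 24−36 h. Fluo-4 Ca2+ imaging with superfusion of 0.1 μM capsaicin and 100 μM compound.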

[9] = molecular target: Transient receptor potential cation channel subfamily M member 8 (Mus musculus) (UniProt Q8R4D5); conditions: Dorsal root ganglion, HEK T-REx, 100 uM; remark: listed apart in the source
[10] = molecular target: T2, Transient receptor potential cation channel subfamily V member 2 (Homo sapiens) (UniProt Q9Y5S1); experiment: Antagonist activity at human TRPV2 expressed in HEK293T cells assessed as LPC-induced intracellular Ca2+ influx at 100 uM by Fluo-4 AM staining-based fluorescence analysis; assay type: cell-based; conditions: HEK-293T
T2 sequence (whole entry): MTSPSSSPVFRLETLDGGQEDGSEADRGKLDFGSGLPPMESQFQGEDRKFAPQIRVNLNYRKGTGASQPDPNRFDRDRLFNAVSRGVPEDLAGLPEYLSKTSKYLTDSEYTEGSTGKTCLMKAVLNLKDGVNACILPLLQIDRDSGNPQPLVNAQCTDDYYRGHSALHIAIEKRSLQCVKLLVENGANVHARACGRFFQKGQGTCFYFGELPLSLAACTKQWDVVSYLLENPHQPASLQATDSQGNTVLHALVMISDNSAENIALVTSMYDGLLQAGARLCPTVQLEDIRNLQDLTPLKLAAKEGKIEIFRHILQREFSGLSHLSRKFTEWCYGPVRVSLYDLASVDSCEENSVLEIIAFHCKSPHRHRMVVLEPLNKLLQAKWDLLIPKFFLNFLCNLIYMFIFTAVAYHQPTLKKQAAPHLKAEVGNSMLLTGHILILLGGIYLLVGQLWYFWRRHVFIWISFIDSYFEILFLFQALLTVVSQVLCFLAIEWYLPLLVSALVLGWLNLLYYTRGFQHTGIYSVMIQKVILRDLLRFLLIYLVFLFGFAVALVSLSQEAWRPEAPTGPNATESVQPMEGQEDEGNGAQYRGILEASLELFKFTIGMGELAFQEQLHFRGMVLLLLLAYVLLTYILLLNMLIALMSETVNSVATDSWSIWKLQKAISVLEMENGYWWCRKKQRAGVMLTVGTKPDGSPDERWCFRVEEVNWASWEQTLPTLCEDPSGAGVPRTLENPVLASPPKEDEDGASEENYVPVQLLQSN
Method in brief: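 hTRPV2 transiently transfected into HEK293T, seeded 6 h after transfection and used 18 h later. Fluo-4 loading in probenecid-free buffer, 37 °C. Agonist 30 and 40 μM LPC; ruthenium red 5 μM as reference blocker; 100 μM compound given alone or pretreated 3 min. Read-out ΔF/F0 (%).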

Transient receptor potential cation channel subfamily M member 8 (Mus musculus), sequence (Q8R4D5 whole entry): as the sequence (Q8R4D5 whole entry) above

CC[C@H]1C[C@@H]2CN3CCc4c([nH]c5ccc(OC)cc45)[C@](C(=O)OC)(C2)[C@H]13 [VOACANGINE]
inhibition [1]: Active | inhibition [2]: inactive | Activity [3]: inactive | Kb ([4]; HEK-293T): 18 µM | Kb ([4]; read-out: pA2 (converted)): 20 µM | inhibition [5]: inactive | Kb [6]: 7.94 µM | inhibition [7]: inactive | inhibition [8]: Active | inhibition [9]: inactive | Activity [10]: inactive

From ChEMBL document CHEMBL3108739, “Activation and inhibition of thermosensitive TRP channels by voacangine, an alkaloid present in Voacanga africana, an African tree” (J Nat Prod, 2014)
